Measured values reported in ChEMBL document CHEMBL2034814, “Synthesis and evaluation of γ-lactam analogs of PGE₂ as EP4 and EP2/EP4 agonists” (Bioorg Med Chem, 2012).

Experiments:
[1] = target: T1, Prostaglandin E2 receptor EP1 subtype (Mus musculus, UniProt P35375); assay: Displacement of [3H]PGE2 from mouse EP1 receptor expressed in CHO cells after 20 mins by scintillation counting; assay type: cell-based
T1 sequence (P35375 whole entry): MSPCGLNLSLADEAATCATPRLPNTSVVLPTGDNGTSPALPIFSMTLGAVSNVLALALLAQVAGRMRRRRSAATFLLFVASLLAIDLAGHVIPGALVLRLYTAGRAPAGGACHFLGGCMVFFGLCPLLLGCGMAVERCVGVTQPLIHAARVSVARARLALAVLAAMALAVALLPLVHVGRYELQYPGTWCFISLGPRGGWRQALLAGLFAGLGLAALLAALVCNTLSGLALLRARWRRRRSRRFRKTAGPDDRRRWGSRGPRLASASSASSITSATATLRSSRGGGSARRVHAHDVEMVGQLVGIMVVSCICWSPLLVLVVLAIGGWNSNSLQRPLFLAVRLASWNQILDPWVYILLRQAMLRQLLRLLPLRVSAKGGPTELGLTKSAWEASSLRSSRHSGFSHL

[2] = target: Prostaglandin E2 receptor EP2 subtype (Mus musculus, UniProt Q62053); assay: Displacement of [3H]PGE2 from mouse EP2 receptor expressed in CHO cells after 60 mins by scintillation counting; assay type: cell-based
[3] = target: T2, Prostaglandin E2 receptor EP3 subtype (Mus musculus, UniProt P30557); assay: Displacement of [3H]PGE2 from mouse EP3 receptor expressed in CHO cells after 60 mins by scintillation counting; assay type: cell-based
T2 sequence (P30557 whole entry): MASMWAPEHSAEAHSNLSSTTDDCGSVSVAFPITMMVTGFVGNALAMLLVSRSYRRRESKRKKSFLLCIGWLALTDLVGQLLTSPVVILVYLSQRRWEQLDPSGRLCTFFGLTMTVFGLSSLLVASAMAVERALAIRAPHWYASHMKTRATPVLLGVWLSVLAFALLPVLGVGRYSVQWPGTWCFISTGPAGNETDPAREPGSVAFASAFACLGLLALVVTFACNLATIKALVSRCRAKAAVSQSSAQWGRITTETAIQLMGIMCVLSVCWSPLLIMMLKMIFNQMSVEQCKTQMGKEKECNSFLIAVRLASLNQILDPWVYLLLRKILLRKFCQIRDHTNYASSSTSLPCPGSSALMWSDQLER

[4] = target: Prostaglandin E2 receptor EP4 subtype (Mus musculus, UniProt P32240); assay: Displacement of [3H]PGE2 from mouse EP4 receptor expressed in CHO cells after 60 mins by scintillation counting; assay type: cell-based
[5] = target: Prostaglandin E2 receptor EP2 subtype (Rattus norvegicus, UniProt Q62928); assay: Agonist activity at rat EP2 receptor expressed in CHO cells assessed as cAMP production after 10 mins by radioimmunoassay; assay type: functional, cell-based
In short: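 CHO cells expressing rat EP2 receptor, seeded 1 × 10^5 cells/well and grown 2 days; washed, incubated 10 min at 37 °C in MEM with 2 µM diclofenac, then preincubated 10 min in assay medium with 1% BSA. Compound added, 10 min at 37 °C, stopped with ice-cold 10% trichloroacetic acid; cAMP measured by radioimmunoassay.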

[6] = target: Prostaglandin E2 receptor EP4 subtype (Rattus norvegicus, UniProt P43114); assay: Agonist activity at rat EP4 receptor expressed in CHO cells assessed as cAMP production after 10 mins by radioimmunoassay; assay type: functional, cell-based
Rattus norvegicus [7] = assay: Induction of bone fracture healing in CrJ:CD(SD)IGS rat assessed as breaking strength of fractured fibulae at 3 ug/kg administered tropically as PLGA microsphere formulation measured after 17 days relative to control; assay type: functional
In short: (§1)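 Male Sprague–Dawley rats, 8 weeks old. Under sodium pentobarbital (30–50 mg/kg) the left fibula midshaft was exposed and cut. Compound in PLGA microspheres injected topically at the fracture. At 17 days fibulae removed for three-point destructive bending; breaking strength expressed as % of the mean of nonfractured fibulae from intact rats, with vehicle-treated fractured controls.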

Rattus norvegicus [8] = assay: Induction of bone fracture healing in CrJ:CD(SD)IGS rat assessed as breaking strength of fractured fibulae at 10 ug/kg administered tropically as PLGA microsphere formulation measured after 17 days relative to control; assay type: functional; in short: as §1
Rattus norvegicus [9] = assay: Induction of bone fracture healing in CrJ:CD(SD)IGS rat assessed as breaking strength of fractured fibulae at 30 ug/kg administered tropically as PLGA microsphere formulation measured after 17 days relative to control; assay type: functional; in short: as §1
Rattus norvegicus [10] = assay: Induction of bone fracture healing in CrJ:CD(SD)IGS rat assessed as breaking strength of fractured fibulae at 100 ug/kg administered tropically as PLGA microsphere formulation measured after 17 days relative to control; assay type: functional; in short: as §1
Rattus norvegicus [11] = assay: Induction of bone fracture healing in CrJ:CD(SD)IGS rat assessed as breaking strength of fractured fibulae at 300 ug/kg administered tropically as PLGA microsphere formulation measured after 17 days relative to control; assay type: functional; in short: as §1
Rattus norvegicus [12] = assay: Induction of bone fracture healing in CrJ:CD(SD)IGS rat assessed as breaking strength of fractured fibulae administered tropically as PLGA microsphere formulation measured after 17 days relative to control; assay type: functional, organism-based; in short: as §1
[13] = Drug release from PLGA microsphere assessed as compound remaining in microsphere at 100 ug/ml after 7 days in presence of 5% methanol; assay type: physicochemical; conditions: 168 h
[14] = Drug release from PLGA microsphere assessed as compound remaining in microsphere at 100 ug/ml after 14 days in presence of 5% methanol; assay type: physicochemical; conditions: 336 h
[15] = Drug release from PLGA microsphere assessed as compound remaining in microsphere at 100 ug/ml after 21 days in presence of 5% methanol; assay type: physicochemical; conditions: 504 h
[16] = Drug release from PLGA microsphere assessed as compound remaining in microsphere at 100 ug/ml after 28 days in presence of 5% methanol; assay type: physicochemical; conditions: 672 h
[17] = Drug release from PLGA microsphere assessed as compound remaining in microsphere at 100 ug/ml after 7 days; assay type: physicochemical; conditions: 168 h
[18] = Drug release from PLGA microsphere assessed as compound remaining in microsphere at 100 ug/ml after 14 days; assay type: physicochemical; conditions: 336 h
[19] = Drug release from PLGA microsphere assessed as compound remaining in microsphere at 100 ug/ml after 21 days; assay type: physicochemical; conditions: 504 h
[20] = Drug release from PLGA microsphere assessed as compound remaining in microsphere at 100 ug/ml after 28 days; assay type: physicochemical; conditions: 672 h
Rattus norvegicus [21] = assay: Toxicity in CrJ:CD(SD)IGS rat assessed as change in mean blood pressure at 300 ug/kg administered tropically as PLGA microsphere formulation; assay type: organism-based; conditions: in vivo, topical_or_ocular, 0.3 mg/kg
In short: (§2)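 Male Sprague–Dawley rats, 7–9 weeks old, anesthetized with urethane (1.5 g/kg, sc); compound given as PLGA microsphere formulation, with heart rate and mean blood pressure monitored.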

Rattus norvegicus [22] = assay: Toxicity in CrJ:CD(SD)IGS rat assessed as change in mean blood pressure at 1000 ug/kg administered tropically as PLGA microsphere formulation; assay type: organism-based; conditions: in vivo, topical_or_ocular, 1 mg/kg; in short: as §2
Rattus norvegicus [23] = assay: Toxicity in CrJ:CD(SD)IGS rat assessed as change in mean blood pressure at 3000 ug/kg administered tropically as PLGA microsphere formulation; assay type: organism-based; conditions: in vivo, topical_or_ocular, 3 mg/kg; in short: as §2
Rattus norvegicus [24] = assay: Toxicity in CrJ:CD(SD)IGS rat assessed as change in heart rate at 300 ug/kg, administered tropically as PLGA microsphere formulation; assay type: organism-based; conditions: in vivo, topical_or_ocular, 0.3 mg/kg; in short: as §2
Rattus norvegicus [25] = assay: Toxicity in CrJ:CD(SD)IGS rat assessed as change in heart rate at 1000 ug/kg, administered tropically as PLGA microsphere formulation; assay type: organism-based; conditions: in vivo, topical_or_ocular, 1 mg/kg; in short: as §2
Rattus norvegicus [26] = assay: Toxicity in CrJ:CD(SD)IGS rat assessed as change in heart rate at 3000 ug/kg, administered tropically as PLGA microsphere formulation; assay type: organism-based; conditions: in vivo, topical_or_ocular, 3 mg/kg; in short: as §2
Rattus norvegicus [27] = assay: Induction of bone fracture healing in CrJ:CD(SD)IGS rat assessed as breaking strength of fractured fibulae at 1 ug/kg administered tropically as PLGA microsphere formulation measured after 17 days relative to control; assay type: functional; in short: as §1

Sequence of Prostaglandin E2 receptor EP4 subtype (Rattus norvegicus, UniProt P43114) (P43114 whole entry): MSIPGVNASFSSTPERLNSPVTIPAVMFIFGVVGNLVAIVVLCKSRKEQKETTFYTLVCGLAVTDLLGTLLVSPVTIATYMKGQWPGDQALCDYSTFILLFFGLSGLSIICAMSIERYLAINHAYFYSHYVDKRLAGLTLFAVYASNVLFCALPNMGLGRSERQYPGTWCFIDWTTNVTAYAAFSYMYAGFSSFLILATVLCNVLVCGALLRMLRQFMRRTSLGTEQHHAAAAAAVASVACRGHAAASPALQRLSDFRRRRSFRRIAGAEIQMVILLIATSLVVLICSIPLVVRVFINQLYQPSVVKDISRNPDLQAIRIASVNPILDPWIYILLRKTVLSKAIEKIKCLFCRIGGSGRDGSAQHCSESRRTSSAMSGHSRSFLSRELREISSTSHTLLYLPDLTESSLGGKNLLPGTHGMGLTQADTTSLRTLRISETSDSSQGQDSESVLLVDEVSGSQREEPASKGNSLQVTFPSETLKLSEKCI
Sequence of Prostaglandin E2 receptor EP2 subtype (Mus musculus, UniProt Q62053) (Q62053 whole entry): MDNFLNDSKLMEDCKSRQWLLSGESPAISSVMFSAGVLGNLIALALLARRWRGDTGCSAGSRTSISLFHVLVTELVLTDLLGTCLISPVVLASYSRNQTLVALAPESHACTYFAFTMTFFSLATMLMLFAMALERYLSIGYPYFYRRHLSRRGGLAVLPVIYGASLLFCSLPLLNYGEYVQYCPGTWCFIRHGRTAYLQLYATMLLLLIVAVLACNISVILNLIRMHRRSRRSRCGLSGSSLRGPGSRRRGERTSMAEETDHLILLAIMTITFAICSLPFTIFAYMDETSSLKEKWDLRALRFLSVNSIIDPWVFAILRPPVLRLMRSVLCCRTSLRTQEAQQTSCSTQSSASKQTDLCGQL
Sequence of Prostaglandin E2 receptor EP2 subtype (Rattus norvegicus, UniProt Q62928) (Q62928 whole entry): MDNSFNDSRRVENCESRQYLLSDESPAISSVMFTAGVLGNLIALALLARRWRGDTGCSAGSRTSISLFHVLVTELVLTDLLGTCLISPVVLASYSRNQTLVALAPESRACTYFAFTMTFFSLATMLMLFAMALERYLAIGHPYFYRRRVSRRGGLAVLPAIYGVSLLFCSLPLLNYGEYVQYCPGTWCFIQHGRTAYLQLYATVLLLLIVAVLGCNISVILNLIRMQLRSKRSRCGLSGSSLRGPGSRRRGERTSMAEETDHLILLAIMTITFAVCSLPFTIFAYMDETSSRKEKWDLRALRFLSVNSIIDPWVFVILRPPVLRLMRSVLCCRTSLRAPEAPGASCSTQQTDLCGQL
Sequence of Prostaglandin E2 receptor EP4 subtype (Mus musculus, UniProt P32240) (P32240 whole entry): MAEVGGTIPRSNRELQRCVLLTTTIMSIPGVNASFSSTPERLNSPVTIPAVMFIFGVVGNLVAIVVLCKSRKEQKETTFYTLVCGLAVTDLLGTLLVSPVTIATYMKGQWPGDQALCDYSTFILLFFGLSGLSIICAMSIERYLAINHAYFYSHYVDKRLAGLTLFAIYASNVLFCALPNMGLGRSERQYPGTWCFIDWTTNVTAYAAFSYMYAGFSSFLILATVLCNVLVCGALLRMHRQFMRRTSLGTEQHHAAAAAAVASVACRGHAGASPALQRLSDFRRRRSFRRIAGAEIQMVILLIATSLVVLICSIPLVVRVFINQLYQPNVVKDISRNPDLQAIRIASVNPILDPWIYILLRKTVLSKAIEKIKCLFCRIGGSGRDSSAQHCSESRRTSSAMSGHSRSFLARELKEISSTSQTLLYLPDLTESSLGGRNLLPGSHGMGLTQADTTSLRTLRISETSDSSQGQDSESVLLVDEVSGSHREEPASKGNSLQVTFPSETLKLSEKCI

Structure (SMILES)	Ki [1] [µM]	Ki [2] [µM]	Ki [3] [µM]	Ki [4] [µM]	EC50 [5] [µM]	EC50 [6] [µM]	Activity [17] [%]	Activity [18] [%]	Activity [19] [%]	Activity [20] [%]	Activity (Rattus norvegicus [7]) [%]	Activity (Rattus norvegicus [8]) [%]	Activity (Rattus norvegicus [9]) [%]	Activity (Rattus norvegicus [10]) [%]	Activity (Rattus norvegicus [11]) [%]	Activity (Rattus norvegicus [12])	further results
O=C(O)CCCSCCN1C(=O)CC[C@@H]1/C=C/[C@@H](O)Cc1cccc(-c2cc3ccccc3o2)c1	> 10	2	> 10	0.0001	–	0.007	94.8	91.1	83.5	46.3	–	–	95.4	136.3	154	Dose-dependent effect	Activity (Rattus norvegicus [21]): 98.4%; Activity (Rattus norvegicus [22]): 98.2%; Activity (Rattus norvegicus [23]): 97.3%; Activity (Rattus norvegicus [24]): 106.3%; Activity (Rattus norvegicus [25]): 104.6%; Activity (Rattus norvegicus [26]): 111.4%
Cc1ccc(-c2cccc(C[C@H](O)/C=C/[C@H]3CCC(=O)N3CCSc3nc(C(=O)O)cs3)c2)cc1	6.1	0.002	> 10	0.00043	0.38	0.015	–	–	–	–	–	–	–	–	–	–	–
Cc1cc(C)c2oc(-c3cccc(C[C@H](O)/C=C/[C@H]4CCC(=O)N4CCSc4nc(C(=O)O)cs4)c3)nc2c1	3.2	0.024	> 10	0.00015	> 10	0.0077	–	–	–	–	–	–	–	–	–	–	–
O=C(O)c1csc(SCCN2C(=O)CC[C@@H]2/C=C/[C@@H](O)Cc2cccc(-c3cc4ccccc4o3)c2)n1	2.7	0.0021	1.7	0.00012	1.5	0.0053	95.7	88.6	80.1	60.8	83.3	104.2	116.6	–	–	Dose-dependent effect	Activity (Rattus norvegicus [27]): 76.1%

The next compounds have a lower Ki [1] than those just listed; values first:

Ki [1] [µM]	Ki [2] [µM]	Ki [3] [µM]	Ki [4] [µM]	EC50 [5] [µM]	EC50 [6] [µM]	Activity [17] [%]	Activity [18] [%]	Activity [19] [%]	Activity [20] [%]	Structure (SMILES)	Activity (Rattus norvegicus [7]) [%]	Activity (Rattus norvegicus [8]) [%]	Activity (Rattus norvegicus [9]) [%]	Activity (Rattus norvegicus [10]) [%]	Activity (Rattus norvegicus [11]) [%]	Activity (Rattus norvegicus [12])	further results
1.3	0.021	> 10	0.00021	> 10	0.0088	–	–	–	–	Cc1ccc2oc(-c3cccc(C[C@H](O)/C=C/[C@H]4CCC(=O)N4CCSc4nc(C(=O)O)cs4)c3)nc2c1	77.7	87.7	98.1	136	144.3	Dose-dependent effect	Activity [13]: 99.6%; Activity [14]: 93.1%; Activity [15]: 85.2%; Activity [16]: 79.3%
0.2	0.056	> 10	0.00016	3.2	0.0016	100	95	86.6	87.6	Cc1ccc2nc(-c3cccc(C[C@H](O)/C=C/[C@H]4CCC(=O)N4CCSc4nc(C(=O)O)cs4)c3)oc2c1	84.4	87.1	71.6	124.6	167.4	Dose-dependent effect	–
0.65	0.067	> 10	0.0002	> 10	0.0049	–	–	–	–	O=C(O)c1csc(SCCN2C(=O)CC[C@@H]2/C=C/[C@@H](O)Cc2cccc(-c3nc4cc(Cl)ccc4o3)c2)n1	–	–	–	–	–	–	–
